Screening results: PubChem BioAssay, Broad Institute
Only some compounds are listed: those with a hit (about 2.5% of all), similar ones and a draw of the others.
E-sel inducer: induces E-selectin expression in human endothelial cells; P16581; HUVEC E-selectin immunofluorescence imaging; normalized: neutral wells 0, TNF-alpha wells 100; activation, % at 7.58 µM; 260,000 compounds, 0.37% hits; AID 686992;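 active means mean E-selectin-positive cell signal at least 10% of the positive control, reached in at least 60% of replicates, without over 20% cell loss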
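Test system – human umbilical vein endothelial cells (HUVEC), E-selectin induction · Input – 3,000 HUVEC seeded per well · Buffer or medium – EGM-2, gelatin · Compound dosing – single-point compound dose · Detection – immunofluorescence imaging · Measure – percent E-selectin-positive cells · Controls – TNF-alpha high, DMSO low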
ERAP1 HTS inh: inhibitors of human ERAP1 aminopeptidase. recombinant ERAP1, Leu-AMC fluorescence, 60 min. inhibition, % at 10.7 µM. 340,000 compounds, 0.15% hits. AID 652197;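 active means mean replicate inhibition of at least 30%, or all replicates individually reaching that 30% level; inactive means mean below 30% and not every replicate reaching it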;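 further: 0% = neutral control wells and 100% = L-leucinethiol positive control wells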
DENV2 CPE: protects cells from dengue virus 2 cytopathic effect; DENV2-infected cells, cytopathic effect rescue, plate reader; CPE inhibition, % at 9.99 µM; 350,000 compounds, 1.7% hits; in the data active means CPE inhibition above about 20%, passing the limit was not always enough; tested in BHK-21 cells;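 further: 0% = median of neutral control wells and 100% = median of positive control wells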
SIRT5 block: blocks human SIRT5 desuccinylation of peptide | Q9NXA8 | Purified SirT5, succinyl-peptide AMC, trypsin-coupled fluorescence | inhibition, % at 15 µM | 330,000 compounds, 1.1% hits; in the data active means inhibition above about 15%
PglD DTNB: blocks C. jejuni PglD acetyltransferase activity | purified PglD enzyme, DTNB colorimetric CoA detection | inhibition, % at 12.5 µM | 360,000 compounds, 0.098% hits; in the data active means inhibition above about 16%, passing the limit was not always enough
Active calls of the source: *.

How did COc1ccc(-c2noc(CSc3ccccc3)n2)cc1OC do in these assays?
PglD DTNB: 6.2

Results for Cc1ccc(C(=O)N/C(=C/c2cccs2)C(=O)NCCCn2ccnc2)cc1 ?
ERAP1 HTS inh: -0.2; DENV2 CPE: 30.7*; SIRT5 block: 0.1

How did COc1ccc(Cl)cc1NC(=O)c1cccc(NC(=O)CCC(=O)O)c1 do in these assays?
E-sel inducer: -0.5; ERAP1 HTS inh: 7.1; DENV2 CPE: inconclusive; SIRT5 block: 18.7*; PglD DTNB: 0.0

What do the screens show for `COc1ccc(S(=O)(=O)N(C)C[C@H]2Oc3ccc(NC(=O)Nc4ccc5c(c4)OCO5)cc3CC(=O)N([C@H](C)CO)C[C@@H]2C)cc1`?
E-sel inducer: 428.6*; ERAP1 HTS inh: -1.3; DENV2 CPE: -5.5; SIRT5 block: 10.8; PglD DTNB: -1.3

How did C[C@H](CO)N1C[C@H](C)[C@@H](CN(C)C(=O)NC2CCCC2)Oc2cc(C#Cc3ccc(F)cc3)ccc2S1(=O)=O do in these assays?
E-sel inducer: 1.1; ERAP1 HTS inh: -5.0; DENV2 CPE: -4.5; SIRT5 block: 2.2; PglD DTNB: 0.4

Results for COc1ccc(C#Cc2ccc([C@H]3[C@@H](CO)N4CCCCN(C(=O)Nc5ccc(F)cc5)C[C@@H]34)cc2)cc1 ?
E-sel inducer: -0.1; ERAP1 HTS inh: -0.3; DENV2 CPE: 30.0*; SIRT5 block: 5.6; PglD DTNB: 6.8

Results for Cn1c(CO)cnc1SCc1ccc(Cl)cc1 ?
PglD DTNB: 26.2*

How did Cc1cccc(N(CC(=O)NC(C)(C)C)C(=O)CNC(=O)c2cccs2)c1C do in these assays?
E-sel inducer: 0.1; DENV2 CPE: 43.5*; SIRT5 block: 2.1; PglD DTNB: 2.7

How did CC(C)CC#Cc1cnc2c(c1)C(=O)N([C@H](C)CO)C[C@H](C)[C@H](CN(C)Cc1ccccc1)O2 do in these assays?
E-sel inducer: 0.6; ERAP1 HTS inh: 2.5; DENV2 CPE: 23.3*; SIRT5 block: -0.9

What do the screens show for `CC1(NC(=O)c2ccccc2)CCN(CCCc2ccccc2)C1=O` (stereo not drawn)?
E-sel inducer: 0.0; ERAP1 HTS inh: 1.5; DENV2 CPE: 1.5; PglD DTNB: 3.4

How did OC1CCCN(Cc2c3ccccc3cc3ccccc23)C1 (stereo not drawn) do in these assays?
PglD DTNB: -0.5

What do the screens show for `CCC(=O)Nc1ccc2c(c1)C(=O)N(C)C[C@H](OC)[C@H](C)CN(Cc1ccccc1OC)[C@@H](C)CO2`?
E-sel inducer: 0.3; ERAP1 HTS inh: 1.2; DENV2 CPE: 22.4*; SIRT5 block: 0.4; PglD DTNB: -1.7

How did COC(=O)C1=C(C(=O)OC)C(c2ccccc2O)c2sc(=O)[nH]c2S1 (stereo not drawn) do in these assays?
ERAP1 HTS inh: 6.2; DENV2 CPE: 6.9; SIRT5 block: 16.2*

Results for CCCCCCCCN1C(=O)[C@H](CC(=O)NCc2cccc(C(F)(F)F)c2)C[C@@]2(C(=O)OC)CC(C)(C)CC=C12 ?
E-sel inducer: 0.8; ERAP1 HTS inh: -5.0; DENV2 CPE: 43.9*; SIRT5 block: 14.6

What do the screens show for `CCOc1ccccc1C(=O)NCC(=O)NCCCc1ccccc1`?
E-sel inducer: -0.7; ERAP1 HTS inh: -1.3; DENV2 CPE: -3.9; SIRT5 block: -0.2; PglD DTNB: -1.6

Results for O=C(O)c1cccc(-c2nnn(Cc3ccccc3Cl)n2)c1 ?
PglD DTNB: -4.1

Results for O=C(c1ccccc1)N1CC[C@@H]2[C@H](CO)Nc3ccc(-c4ccccc4F)cc3[C@@H]21 ?
E-sel inducer: 0.5; ERAP1 HTS inh: 0.3; DENV2 CPE: 17.4; SIRT5 block: 8.4; PglD DTNB: 1.6

Results for O=C(NCc1ccccc1Cl)[C@H]1CCCN1C(=O)[C@H]1CCCN1 ?
E-sel inducer: 1.7; ERAP1 HTS inh: 1.7; DENV2 CPE: -9.0; SIRT5 block: -1.6

How did CC(=O)NC[C@@H]1[C@H](c2ccc(-c3ccccc3F)cc2)[C@H](CO)N1C(=O)C1CC1 do in these assays?
E-sel inducer: 0.0; ERAP1 HTS inh: -0.6; DENV2 CPE: 0.0; SIRT5 block: 1.8; PglD DTNB: 0.9

How did C[C@H](CO)N1C[C@H](C)[C@H](CN(C)C(=O)c2ccccn2)Oc2ncc(C3=CCCCC3)cc2C1=O do in these assays?
E-sel inducer: -0.5; ERAP1 HTS inh: 2.1; DENV2 CPE: 62.1*; SIRT5 block: -0.6; PglD DTNB: 1.4

Results for O=C(Nc1ccccc1)N1C[C@@H]2[C@H](c3ccccc31)[C@H](CO)N2Cc1ccccc1Cl ?
E-sel inducer: -0.6; ERAP1 HTS inh: 3.2; DENV2 CPE: -1.0; SIRT5 block: 1.2; PglD DTNB: -2.1

What do the screens show for `C[C@H]1CN([C@@H](C)CO)C(=O)c2cccc(NC(=O)C3CC3)c2O[C@@H]1CN(C)C(=O)NC1CCCCC1`?
E-sel inducer: 0.1; ERAP1 HTS inh: -2.9; DENV2 CPE: 54.1*; SIRT5 block: 5.7; PglD DTNB: 3.0

Results for COc1ccc(NC(=O)CN(C)CC(=O)c2c(C)[nH]c3ccccc23)cc1 ?
E-sel inducer: 0.7; ERAP1 HTS inh: -1.9; DENV2 CPE: -0.5; SIRT5 block: -0.8; PglD DTNB: 0.8

Results for CCN(c1ccccc1)S(=O)(=O)c1nnc(NC(=O)C(C)(C)C)s1 ?
E-sel inducer: -0.1; ERAP1 HTS inh: 3.1; DENV2 CPE: inconclusive; SIRT5 block: 29.7*; PglD DTNB: 3.1

Results for CN1C(=O)c2cc(NC(=O)Nc3ccccc3F)ccc2OC[C@H]2O[C@@H](CC(=O)NCc3ccc(-c4ccccc4)cc3)CC[C@H]21 ?
E-sel inducer: 0.1; ERAP1 HTS inh: -4.3; DENV2 CPE: 48.3*; SIRT5 block: 0.7; PglD DTNB: 0.6

Results for COc1ccc(CN(C)C[C@H]2OCCCC[C@@H](C)Oc3ccc(NC(=O)NC(C)C)cc3C(=O)N([C@H](C)CO)C[C@H]2C)cc1 ?
E-sel inducer: -0.2; ERAP1 HTS inh: 0.1; DENV2 CPE: 85.5*; SIRT5 block: 1.2; PglD DTNB: 2.0

Results for O=C(COC(=O)/C=C/c1ccccc1)Nc1cccnc1Cl ?
ERAP1 HTS inh: -0.3; DENV2 CPE: -5.4; SIRT5 block: 2.4; PglD DTNB: 3.8

How did C[C@H]1CN([C@@H](C)CO)C(=O)c2cccc(NS(C)(=O)=O)c2O[C@H]1CN(C)S(C)(=O)=O do in these assays?
E-sel inducer: 36.4*; ERAP1 HTS inh: 0.0; DENV2 CPE: 4.1; SIRT5 block: -2.3; PglD DTNB: 1.3

What do the screens show for `CCOCCCNc1ccc(-c2ccccc2)nn1`?
ERAP1 HTS inh: -0.1; DENV2 CPE: 3.1; SIRT5 block: -4.7; PglD DTNB: 2.3
